Source: ChEMBL document CHEMBL1155527 (J Med Chem, 2010)
Values after ≈ are worked out from the molar mass of the structure shown.

Experiments:
[1] = target: Neuronal acetylcholine receptor subunit alpha-7 (Rattus norvegicus, UniProt Q05941); test: Agonist activity at rat alpha7 nAChR expressed in rat GH4C1 cells assessed as calcium flux by FLIPR; format: functional, cell-based, GH4-C1
Outline: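 Cells were loaded 40 min at 37 °C with 4 μM Fluo-4-AM in HBSS-HEPES pH 7.4 with probenecid. FLIPR Ca2+ flux was read for ~10 min after compound addition. MAX-MIN was normalized to positive control and fitted to a variable-slope sigmoid. Triplicate points from a single experiment.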

[2] = target: T1, 5-hydroxytryptamine receptor 3A (Homo sapiens, UniProt P46098); test: Antagonist activity at human 5HT3A receptor expressed in HEK293 cells by FLIPR assay
T1 sequence (P46098 whole entry): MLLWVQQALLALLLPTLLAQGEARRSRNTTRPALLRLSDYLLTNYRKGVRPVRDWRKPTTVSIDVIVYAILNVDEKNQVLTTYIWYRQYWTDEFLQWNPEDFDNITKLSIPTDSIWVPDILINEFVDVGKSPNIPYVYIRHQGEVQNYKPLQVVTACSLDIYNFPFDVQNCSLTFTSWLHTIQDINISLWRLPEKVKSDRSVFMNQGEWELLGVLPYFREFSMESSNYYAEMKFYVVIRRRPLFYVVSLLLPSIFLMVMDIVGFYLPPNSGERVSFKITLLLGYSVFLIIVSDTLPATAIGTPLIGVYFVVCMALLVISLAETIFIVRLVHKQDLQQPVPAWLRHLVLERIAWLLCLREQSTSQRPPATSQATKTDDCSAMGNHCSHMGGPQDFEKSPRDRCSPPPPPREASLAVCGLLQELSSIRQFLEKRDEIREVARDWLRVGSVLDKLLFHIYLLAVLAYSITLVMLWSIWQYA

[3] = Selectivity ratio of EC50 for human alpha3 nAChR to EC50 for rat alpha7 nAChR
CYP2C9 = CYP2C9 (Homo sapiens, UniProt P11712); test: Inhibition of CYP2C9 at 3 uM by Gentest method; format: ADME
[4] = Solubility in ammonium acetate buffer at pH 7.4 by pseudothermodynamic equilibrium assay; format: physicochemical
CYP3A4 [5] = test: Metabolic stability assessed as compound remaining after 1 hr in presence of human CYP3A4; format: ADME; settings: read-out: Stability
[6] = Selectivity ratio of EC50 for human alpha1 nAChR to EC50 for rat alpha7 nAChR
CYP3A4 [7] = target: CYP3A4 (Homo sapiens, UniProt P08684); test: Inhibition of CYP3A4 at 3 uM by Gentest method; format: ADME
CYP2D6 = CYP2D6 (Homo sapiens, UniProt P10635); test: Inhibition of CYP2D6 at 3 uM by Gentest method; format: ADME
Rattus norvegicus [8] = test: Inhibition of MK-801-induced cognitive function in po dosed Long Evans rat administered 60 mins prior to MK801 challenge measured after 1 hr by novel object recognition test; format: functional; settings: read-out: MED
Outline: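 NOR in rats: vehicle or test compound (0.3-30 mg/kg po) 60 min before the sample trial, and MK-801 (0.03 mg/kg ip) 30 min before. Sample trial was 5 min with two identical objects. Choice trial, 1 h later, was 5 min with one familiar and one novel object. N = 10 per group.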

[9] = AUC (0 to infinity) in brain of Han Wistar rat at 2 mg/kg, po; format: ADME, organism-based; design: time infinity, dose 2 mg/kg, route oral
[10] = Half life in Han Wistar rat at 10 mg/kg, po and 2 mg/kg, iv; format: ADME, organism-based; settings: in vivo
[11] = Tmax in Long Evans rat at 3 mg/kg, po; format: ADME, organism-based; design: dose 3 mg/kg, route oral; settings: in vivo
Outline: (§1)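 Male Long Evans rats (6-8 weeks, 250-550 g) given a single 3 mg/kg oral dose as a solution in 2% Tween, 0.5% methocell in water. Plasma sampled over 6 h. Levels measured by LC-MS/MS after acetonitrile protein precipitation with internal standard; detection limit 1 ng/mL.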

[12] = AUC (last) in Long Evans rat at 3 mg/kg, po; format: ADME, organism-based; design: time 0 - last, dose 3 mg/kg, route oral; settings: plasma; outline: as §1
Rattus norvegicus [13] = test: Inhibition of MK-801-induced perceptual processing in po dosed Long Evans rat administered 60 mins prior to MK801 challenge measured after 1 hr by prepulse inhibition test; format: functional; settings: read-out: MED
Outline: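 Rat prepulse inhibition: test compound (1-30 mg/kg) given po 60 min and MK-801 (0.085 mg/kg) sc 10 min before testing. After 5 min at 64 dB background, 61 trials were run: 120 dB pulse alone or with a 69/74/79 dB prepulse 100 ms earlier. PPI = 100 - (prepulse/pulse startle × 100). Chronic arm: 3 mg/kg po daily for 14 days.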

[14] = target: T2, Alpha-2B adrenergic receptor (Homo sapiens, UniProt P18089); test: Binding affinity to adrenergic alpha2B receptor
T2 sequence (P18089 whole entry): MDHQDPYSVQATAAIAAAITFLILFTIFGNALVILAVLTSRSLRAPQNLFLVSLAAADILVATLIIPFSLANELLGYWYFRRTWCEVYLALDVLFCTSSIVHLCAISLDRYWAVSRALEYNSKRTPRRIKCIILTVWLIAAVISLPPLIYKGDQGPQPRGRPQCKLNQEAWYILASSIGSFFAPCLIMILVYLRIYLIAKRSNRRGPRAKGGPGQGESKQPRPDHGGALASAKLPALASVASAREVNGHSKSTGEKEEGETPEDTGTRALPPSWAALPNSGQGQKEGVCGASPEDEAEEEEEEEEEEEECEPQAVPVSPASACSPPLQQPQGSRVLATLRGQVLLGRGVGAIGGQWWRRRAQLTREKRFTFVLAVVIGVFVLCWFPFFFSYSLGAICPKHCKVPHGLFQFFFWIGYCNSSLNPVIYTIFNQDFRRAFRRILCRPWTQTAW
Outline: (§2)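 Screened at 10 μM in a panel of about 70 receptor binding sites (Novascreen).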

[15] = target: Neuronal acetylcholine receptor; alpha4/beta2 (Homo sapiens, UniProt P17787+P43681); test: Agonist activity at alpha4beta2 nAChR; format: functional
[16] = target: T3, Alpha-2A adrenergic receptor (Homo sapiens, UniProt P08913); test: Binding affinity to adrenergic alpha2A receptor; outline: as §2
T3 sequence (P08913 whole entry): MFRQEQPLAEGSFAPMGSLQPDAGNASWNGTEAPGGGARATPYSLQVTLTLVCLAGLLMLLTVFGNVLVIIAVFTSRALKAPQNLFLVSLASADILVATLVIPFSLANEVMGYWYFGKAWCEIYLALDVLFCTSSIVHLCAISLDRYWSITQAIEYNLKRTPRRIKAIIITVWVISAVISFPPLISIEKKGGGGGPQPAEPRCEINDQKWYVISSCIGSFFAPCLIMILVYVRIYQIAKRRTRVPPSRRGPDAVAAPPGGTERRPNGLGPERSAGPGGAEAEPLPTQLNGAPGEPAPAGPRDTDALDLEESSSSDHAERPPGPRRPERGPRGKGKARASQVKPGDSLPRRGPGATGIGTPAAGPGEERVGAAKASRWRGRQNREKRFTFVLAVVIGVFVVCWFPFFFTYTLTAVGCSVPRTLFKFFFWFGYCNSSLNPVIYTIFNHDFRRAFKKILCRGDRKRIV

[17] = AUC (0 to infinity) in plasma of Han Wistar rat at 2 mg/kg, po; format: ADME, organism-based; design: time infinity, dose 2 mg/kg, route oral
[18] = Intrinsic clearance in rat liver microsomes by LC-MS/MS analysis; format: ADME, Microsome
Outline: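 Rat liver microsomes (0.633 mg/mL protein in 0.1 M potassium phosphate pH 7.4 with EDTA) were incubated with test compound and NADPH regenerating agent for 15 min at 37 °C, against a time-0 control, in duplicate. Reactions were quenched with cold acetonitrile, centrifuged, and supernatants analyzed by LC-MS.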

[19] = Oral bioavailability in Han Wistar rat assessed as ratio of AUC (0 to infinity) at 10 mg/kg, po normalized to 2 mg/kg, iv; format: ADME, organism-based; settings: in vivo
[20] = target: 5-hydroxytryptamine receptor 4 (Homo sapiens, UniProt Q13639); test: Binding affinity to 5HT4 receptor; outline: as §2
Rattus norvegicus [21] = test: Cmax in Long Evans rat at 3 mg/kg, po; format: ADME, organism-based; design: dose 3 mg/kg, route oral; settings: in vivo; outline: as §1
[22] = Ratio of drug level from brain to plasma in Han Wistar rat at 2 mg/kg, po; format: ADME, organism-based; design: dose 2 mg/kg, route oral; settings: read-out: BPR
Outline: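 Male Han Wistar rats received a single 2 mg/kg po dose. Ratio calculated from brain and plasma AUC0-inf.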

Sequence of CYP2C9 (P11712 whole entry): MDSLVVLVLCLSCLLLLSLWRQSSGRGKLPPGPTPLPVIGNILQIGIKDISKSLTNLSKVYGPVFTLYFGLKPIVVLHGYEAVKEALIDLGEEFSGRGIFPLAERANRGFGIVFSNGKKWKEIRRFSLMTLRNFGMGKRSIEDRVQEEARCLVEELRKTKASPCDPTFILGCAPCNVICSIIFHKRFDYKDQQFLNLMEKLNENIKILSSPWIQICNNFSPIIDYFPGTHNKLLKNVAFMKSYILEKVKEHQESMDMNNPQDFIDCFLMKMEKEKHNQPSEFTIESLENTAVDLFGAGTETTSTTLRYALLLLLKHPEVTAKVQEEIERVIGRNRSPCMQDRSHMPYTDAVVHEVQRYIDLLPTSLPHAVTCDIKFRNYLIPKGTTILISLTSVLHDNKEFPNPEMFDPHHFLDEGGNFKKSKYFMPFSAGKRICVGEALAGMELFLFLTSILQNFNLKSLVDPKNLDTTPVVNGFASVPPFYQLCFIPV
Sequence of CYP2D6 (P10635 whole entry): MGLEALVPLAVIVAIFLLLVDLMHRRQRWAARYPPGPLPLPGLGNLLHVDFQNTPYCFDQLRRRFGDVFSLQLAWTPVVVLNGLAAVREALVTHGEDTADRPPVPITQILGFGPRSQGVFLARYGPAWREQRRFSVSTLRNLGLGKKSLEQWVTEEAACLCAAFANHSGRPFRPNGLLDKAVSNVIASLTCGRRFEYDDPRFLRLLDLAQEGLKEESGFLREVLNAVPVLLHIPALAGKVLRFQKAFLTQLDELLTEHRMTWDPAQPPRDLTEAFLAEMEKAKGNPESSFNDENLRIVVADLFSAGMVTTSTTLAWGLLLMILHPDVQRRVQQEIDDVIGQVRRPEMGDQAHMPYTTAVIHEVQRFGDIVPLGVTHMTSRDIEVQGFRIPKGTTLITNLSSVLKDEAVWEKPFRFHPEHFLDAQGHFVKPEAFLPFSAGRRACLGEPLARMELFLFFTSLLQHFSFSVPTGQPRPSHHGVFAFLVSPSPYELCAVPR
Sequence of CYP3A4 (Homo sapiens, UniProt P08684) (P08684 whole entry): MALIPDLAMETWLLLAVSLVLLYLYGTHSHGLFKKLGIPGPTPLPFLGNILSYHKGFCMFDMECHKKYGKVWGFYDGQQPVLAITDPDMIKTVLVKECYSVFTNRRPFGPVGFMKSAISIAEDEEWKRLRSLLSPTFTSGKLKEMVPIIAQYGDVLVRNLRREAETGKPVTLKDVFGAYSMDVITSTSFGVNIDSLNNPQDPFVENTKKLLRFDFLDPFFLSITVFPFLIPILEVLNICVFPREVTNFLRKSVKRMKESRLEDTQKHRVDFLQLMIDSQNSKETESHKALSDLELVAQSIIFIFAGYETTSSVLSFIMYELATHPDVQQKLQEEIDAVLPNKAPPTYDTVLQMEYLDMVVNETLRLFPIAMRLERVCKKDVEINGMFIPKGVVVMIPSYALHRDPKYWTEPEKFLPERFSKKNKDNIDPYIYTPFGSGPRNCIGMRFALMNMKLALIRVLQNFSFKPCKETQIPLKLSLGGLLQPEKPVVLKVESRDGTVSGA
Sequence of Neuronal acetylcholine receptor subunit alpha-7 (Q05941 whole entry): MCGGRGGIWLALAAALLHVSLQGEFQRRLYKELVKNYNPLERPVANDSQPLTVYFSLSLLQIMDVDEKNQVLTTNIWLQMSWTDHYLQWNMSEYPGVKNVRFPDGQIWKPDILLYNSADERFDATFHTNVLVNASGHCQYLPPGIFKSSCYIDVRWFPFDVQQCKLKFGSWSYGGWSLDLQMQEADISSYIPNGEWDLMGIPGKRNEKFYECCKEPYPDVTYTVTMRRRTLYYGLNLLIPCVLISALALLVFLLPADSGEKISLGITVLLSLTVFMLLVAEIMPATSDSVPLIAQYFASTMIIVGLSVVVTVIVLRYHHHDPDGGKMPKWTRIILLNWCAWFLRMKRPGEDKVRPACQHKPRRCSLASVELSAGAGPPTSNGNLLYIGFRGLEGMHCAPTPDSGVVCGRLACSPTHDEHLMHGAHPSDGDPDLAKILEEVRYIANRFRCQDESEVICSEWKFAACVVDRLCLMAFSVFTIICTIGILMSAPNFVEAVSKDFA
Sequence of 5-hydroxytryptamine receptor 4 (Q13639 whole entry): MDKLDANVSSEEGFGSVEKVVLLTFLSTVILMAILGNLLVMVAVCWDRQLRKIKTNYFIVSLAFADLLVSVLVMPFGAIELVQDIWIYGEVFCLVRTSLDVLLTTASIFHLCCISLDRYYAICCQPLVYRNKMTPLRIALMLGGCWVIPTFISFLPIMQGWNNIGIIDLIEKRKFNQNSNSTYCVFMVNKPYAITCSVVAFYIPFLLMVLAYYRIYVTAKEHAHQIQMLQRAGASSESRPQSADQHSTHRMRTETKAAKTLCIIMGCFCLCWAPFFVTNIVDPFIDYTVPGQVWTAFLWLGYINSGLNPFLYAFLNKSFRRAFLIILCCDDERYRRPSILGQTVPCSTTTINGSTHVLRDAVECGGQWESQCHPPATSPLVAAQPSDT
Sequence of Neuronal acetylcholine receptor; alpha4/beta2 (P17787 whole entry): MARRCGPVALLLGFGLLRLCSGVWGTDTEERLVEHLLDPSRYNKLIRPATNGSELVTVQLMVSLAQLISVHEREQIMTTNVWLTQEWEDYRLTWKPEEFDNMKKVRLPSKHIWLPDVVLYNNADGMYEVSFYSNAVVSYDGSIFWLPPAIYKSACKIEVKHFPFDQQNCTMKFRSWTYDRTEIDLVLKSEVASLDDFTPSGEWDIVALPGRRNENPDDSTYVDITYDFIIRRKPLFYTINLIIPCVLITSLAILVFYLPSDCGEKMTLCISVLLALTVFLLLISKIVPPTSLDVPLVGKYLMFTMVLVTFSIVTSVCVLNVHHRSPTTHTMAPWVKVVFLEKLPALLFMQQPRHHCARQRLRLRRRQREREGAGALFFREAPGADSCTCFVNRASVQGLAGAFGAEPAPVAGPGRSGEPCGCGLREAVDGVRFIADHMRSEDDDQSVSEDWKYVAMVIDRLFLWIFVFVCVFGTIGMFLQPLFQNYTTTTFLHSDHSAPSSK
Sequence of Neuronal acetylcholine receptor; alpha4/beta2 (P43681 whole entry): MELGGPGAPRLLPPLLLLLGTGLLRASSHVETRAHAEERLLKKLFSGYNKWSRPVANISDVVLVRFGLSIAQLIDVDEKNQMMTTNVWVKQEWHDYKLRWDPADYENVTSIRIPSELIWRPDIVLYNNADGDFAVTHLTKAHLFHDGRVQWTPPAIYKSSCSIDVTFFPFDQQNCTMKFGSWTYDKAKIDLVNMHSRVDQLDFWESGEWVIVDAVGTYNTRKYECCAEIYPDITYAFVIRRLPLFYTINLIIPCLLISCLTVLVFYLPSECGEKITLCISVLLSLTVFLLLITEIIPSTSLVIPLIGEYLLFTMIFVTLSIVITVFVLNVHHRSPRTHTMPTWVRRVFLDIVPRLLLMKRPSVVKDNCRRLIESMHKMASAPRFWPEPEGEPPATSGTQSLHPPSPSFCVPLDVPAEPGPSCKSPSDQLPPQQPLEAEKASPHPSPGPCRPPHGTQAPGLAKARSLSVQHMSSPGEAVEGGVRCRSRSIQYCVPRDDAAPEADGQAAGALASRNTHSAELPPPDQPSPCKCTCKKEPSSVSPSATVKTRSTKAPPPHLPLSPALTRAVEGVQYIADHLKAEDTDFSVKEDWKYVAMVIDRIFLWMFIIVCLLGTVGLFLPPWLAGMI

Compound | EC50 [1] [nM] | IC50 [2] [nM] | Ratio EC50 [3] | inhibition at 3 µM (CYP2C9) [%] | solubility thermodynamic [4] [µM] | remaining at 1 h (CYP3A4 [5]) [%] | Ratio EC50 [6] | inhibition at 3 µM (CYP3A4 [7]) [%] | inhibition at 3 µM (CYP2D6) [%] | also measured
O=C(NCCCCN1CCOCC1)Nc1ccc(-c2cccnc2)cc1 | 490 |  |  |  |  |  |  |  |  | 
O=C(CCCCCN1CCCCC1)Nc1ccc(-c2cccnc2)cc1 | 890 |  |  |  |  |  |  |  |  | 
O=C(NCCCCN1CCCCC1)Nc1ccc(-c2ccccc2F)cc1 | 130 | 5700 | 1.2 | -1 | 95 (≈ 35.1 µg/mL) | 88 | 8.2 | -17 |  | 
O=C(NCCCCN1CCCCC1)Nc1ccc(-c2ccc(F)nc2)cc1 | 120 | > 30000 | 1.2 | -18 | 158 (≈ 58.5 µg/mL) | 100 | > 30 | -22 |  | 
O=C(NCCCCN1CCCCC1)Nc1ccc(-c2ccccn2)nc1 | 390 | > 30000 | 9.88 | -3 | 171 (≈ 60.4 µg/mL) | 100 | > 30 | 0 | 22 | 
O=C(NCCCCN1CCCCC1)Nc1ccc(-c2ccc(F)cc2)nc1 |  | > 30000 |  | -17 | 121 (≈ 44.8 µg/mL) | 75 |  | 0 | 19 | minimal effective dose (Rattus norvegicus [8]): 3 mg/kg; AUC(0-inf) [9]: 215 ng·h/mL; half-life [10]: 3.5 h; Tmax [11]: 5.3 h; AUC(0-t) [12]: 318 ng·h/mL; minimal effective dose (Rattus norvegicus [13]): 3 mg/kg; IC50 [14]: 35000 nM; IC50 [15]: > 30000 nM; IC50 [16]: 7500 nM; AUC(0-inf) [17]: 768 ng·h/mL; microsomal CLint [18]: < 5 µL/min/mg; bioavailability [19]: 100%; Ki [20]: 6000 nM; Cmax (Rattus norvegicus [21]): 40 ng/mL; Kp [22]: 0.3
O=C(NCCCCN1CCCCC1)Nc1ccc(-c2ccccc2)nc1 | 120 | > 30000 | 10.1 | -4 | 193 (≈ 68 µg/mL) | 100 | > 30 | -21 | 6 | microsomal CLint [18]: 18 µL/min/mg
O=C(NCCCCN1CCCCC1)Nc1ccc(-c2cccnc2)cc1 | 120 |  |  |  |  |  |  |  |  | 
O=C(NCCCCN1CCCCC1)Nc1ccc(-c2ccccn2)cc1 | 130 | > 30000 | 5 | 0 | 153 (≈ 53.9 µg/mL) | 97 | > 30 | -2 | 15 | 
COc1ccccc1-c1ccc(NC(=O)NCCCCN2CCCCC2)cc1 | 140 | 7800 | 1.1 | -2 | 114 (≈ 43.5 µg/mL) | 100 | 7.7 | 5 |  | 

Continued, in another order:

EC50 [1] [nM] | IC50 [2] [nM] | Ratio EC50 [3] | inhibition at 3 µM (CYP2C9) [%] | solubility thermodynamic [4] [µM] | remaining at 1 h (CYP3A4 [5]) [%] | Ratio EC50 [6] | inhibition at 3 µM (CYP3A4 [7]) [%] | inhibition at 3 µM (CYP2D6) [%] | Compound | also measured
150 | > 30000 | 5.6 | -10 | 196 (≈ 72.6 µg/mL) | 100 | > 30 | -3 |  | O=C(NCCCCN1CCCCC1)Nc1ccc(-c2ccccc2F)nc1 | 
 | 5800 | 1.7 | -16 | 20 (≈ 7.39 µg/mL) | 100 | 8 | -13 |  | O=C(NCCCCN1CCCCC1)Nc1ccc(-c2ccc(F)cc2)cc1 | 
230 | > 30000 | 3.9 | 6 | 174 (≈ 66.6 µg/mL) | 88 | > 30 | 8 | 8 | COc1ccccc1-c1ccc(NC(=O)NCCCCN2CCCCC2)cn1 | 
530 | > 30000 | > 30 | -10 | 205 (≈ 76.1 µg/mL) | 100 | > 30 | -19 | 8 | O=C(NCCCCN1CCCCC1)Nc1ccc(-c2ccc(F)nc2)nc1 | 
260 | 7900 | 2.8 | 2 | 108 (≈ 38 µg/mL) | 100 | > 30 |  |  | O=C(NCCCCN1CCCCC1)Nc1ccc(-c2ccccc2)cc1 | 
350 |  |  |  |  |  |  |  |  | O=C(CCCCN1CCCCC1)Nc1ccc(-c2cccnc2)cc1 | 
